Only some compounds are listed: those with a hit (about 2% of all), similar ones and a draw of the others.
HGIII-sPLA2 inh – Blocks human group III sPLA2 activity; Q9NZ20; QFRET BODIPY PC-A2 liposome hydrolysis, fluorescence; inhibition, % at 12.2 µM; actives 0.56% (n = 370,000); AID 743126;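 active = inhibition above mean plus 3 SD of compounds lying within the high and low control bounds, cut at about 19% in these data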;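 note: 0% = median of test compound wells and 100% = no enzyme DMSO wells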
Target sequence (Q9NZ20 whole entry, looked up): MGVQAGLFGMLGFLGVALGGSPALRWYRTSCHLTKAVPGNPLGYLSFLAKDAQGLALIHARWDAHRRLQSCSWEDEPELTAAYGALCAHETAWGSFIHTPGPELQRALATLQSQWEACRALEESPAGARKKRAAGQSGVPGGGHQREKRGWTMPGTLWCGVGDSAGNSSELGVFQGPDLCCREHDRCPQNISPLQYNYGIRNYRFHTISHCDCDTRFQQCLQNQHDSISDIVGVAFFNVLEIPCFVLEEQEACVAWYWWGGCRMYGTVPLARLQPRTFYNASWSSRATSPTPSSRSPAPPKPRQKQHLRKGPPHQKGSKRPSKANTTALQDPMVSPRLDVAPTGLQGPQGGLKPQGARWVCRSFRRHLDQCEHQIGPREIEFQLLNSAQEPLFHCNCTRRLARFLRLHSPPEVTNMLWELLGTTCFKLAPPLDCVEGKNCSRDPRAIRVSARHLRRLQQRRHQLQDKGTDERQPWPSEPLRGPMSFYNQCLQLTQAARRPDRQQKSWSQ
Xi reactivation – X-chromosome reactivation activator; activation, % at 7.58 µM; AID 743238; XiGFP mouse fibroblasts, % GFP-positive cells imaging, 3 d; cells co-treated with 5-aza-dC sensitizer; scaled so ellipticine positive control = 100%; actives 0.055% (n = 360,000);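 active = mean normalized replicate activation at least 10% and every replicate at or above 10%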;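 note: 0% = median of on-plate neutral control wells and 100% = ellipticine 6 µM median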
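System: XiGFP fibroblasts, SV40-immortalized. Medium: DMEM plus 5-aza-dC sensitizer. Doses: single point. Timing: 3 d treatment, 15 min room-temperature fixation. Control set: ellipticine 6 µM.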
SR-BI uptake up – SR-BI HDL lipid transfer activation; CHO ldlA[mSR-BI] cells, DiI-HDL uptake fluorescence, 3 h; 100 = double the neutral-control signal; activation, % at 12.5 µM; actives 0.096% (n = 320,000); AID 504775;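 active = mean replicate activation of at least 60% and every replicate at or above 60%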;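 note: 0% = median plate neutral-control signal and 100% = twice that signal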
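Material: SR-BI-overexpressing, LDLR-lacking CHO cells; schedule: compound exposure 3 h, 37 °C; reagent: DiI-labelled HDL at 10 µg/mL final; technique: bottom-read fluorescence, 550/595 nm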
NSD2 HMT inh – NSD2 (human) methyltransferase inhibition; O96028; NSD2 peptide methylation, AlphaScreen, 120 min; inhibition, % at 12.5 µM; actives 0.54% (n = 310,000); in the data active = inhibition above about 50%
ARNT-TACC3 inh – ARNT/TACC3 interaction disruption; Q9Y6A5; AlphaScreen His-ARNT PAS-B/GST-TACC3 binding, luminescence; TACC3 fragment carries E629A point mutation; inhibition, % at 9.99 µM; actives 0.66% (n = 390,000); AID 623870;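 active = mean inhibition of replicates at least 50% and at least half of replicates each reaching 50%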;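 note: 0% = complete ARNT plus TACC3 wells and 100% = ARNT alone without TACC3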
SR-BI DiI inh – mouse SR-BI HDL lipid transfer inhibition; Q61009; ldlA[mSR-BI] CHO cells, DiI-HDL uptake fluorescence, 3 h; inhibition, % at 12.5 µM; actives 0.96% (n = 320,000); AID 488896;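 active = mean replicate inhibition of at least 70% and a set share of replicates each scoring 70 or more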;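 note: 0% = median of neutral control wells and 100% = median of positive control wells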
Alpha artifact – counter-screen for NSD2 inhibitors: AlphaScreen artifacts; shares compounds with NSD2 HMT inh; AlphaScreen artifact counterscreen, preloaded methylated H4 peptide; AC35, µM (highest dose often 10 µM), without a hit: top-dose activity change, negative = signal loss; actives 9.4% (n = 1,500); AID 1053174; call rule not given here
Active calls of the source: *; · = not tested or not shown.

SMILES | HGIII-sPLA2 inh | Xi reactivation | SR-BI uptake up | NSD2 HMT inh | ARNT-TACC3 inh | SR-BI DiI inh | Alpha artifact
COc1ccc(NC2=CC(c3ccccc3)N(c3ccc(OC)cc3)C2=O)cc1 (configuration not stated) | -17 | 0 | · | -2 | · | · | ·
COCCn1cnnc1SCC(=O)Nc1ccc(N2CCCCC2)cc1 | 5 | -1 | 4 | 0 | -4 | -4 | ·
COc1ccc2c(C#N)c3ccccn3c2c1 | -3 | 0 | -18 | 52* | -11 | 18 | 9%
C[C@H]1CN([C@@H](C)CO)C(=O)c2cc(NC(=O)Cc3ccccc3)ccc2O[C@H]1CN(C)Cc1ccc(-c2ccccc2)cc1 | · | 0 | · | · | · | · | ·
Cc1cccc(C(=O)NCc2nnc(SCC(=O)Nc3nnc(C)s3)n2C)c1 | 3 | 0 | 12 | 90* | -28 | -12 | -2%
CC1(C)Cc2ccccc2C2=NNC(=O)C2=N1 | 5 | 0 | -12 | 106* | 61* | 12 | 3%
CCN(CC)S(=O)(=O)c1cc(NC(=O)NCCCl)ccc1C | 16 | 0 | · | 45 | -12 | · | ·
O=C(NCCCn1ccnc1)C1CCN(S(=O)(=O)c2ccc(F)cc2)CC1 | -2 | 0 | · | 57* | -3 | · | -2%
CN(C)S(=O)(=O)c1ccc(NC(=O)CCNC(=O)c2ccco2)cc1 | -1 | 0 | 6 | 59* | -36 | -6 | 0%
CCN(CC)CCCNc1nc(CN2CCOCC2)nc2sc3c(c12)CCC3 | 8 | 0 | -1 | 54* | 4 | 1 | 3%
CN(CC(=O)Nc1ccccc1Cl)C(=O)COC(=O)c1ccc([N+](=O)[O-])s1 | 3 | 0 | 18 | 78* | 46* | -18 | -4%
CC(=O)c1cccc(NC(=O)CC2CCCC2)c1 | 0 | 0 | -3 | 53* | 31 | 3 | -3%
Cc1cc2cc(CN(Cc3ccc4c(c3)OCO4)C(=O)c3cnccn3)c3nnnn3c2cc1C | 9 | · | 10 | 3 | -1 | -10 | ·
COc1ccc(-n2nnnc2SCC(=O)c2ccc3c(c2)OCCO3)cc1 | -8 | · | 38 | 98* | -4 | -38 | -3%
CCOC(=O)c1ccc(N=c2scc(C)n2CC)cc1 | 6 | 0 | -11 | 51* | · | 11 | -12%
CCN(CC)CCCNc1ccc2ncn3c4ccc(O)cc4c(=O)c1c23 | -53 | 4 | 14 | 64* | 74* | -14 | -3%
Cc1ccccc1NC(=S)NNC(=O)c1ccco1 | 10 | 0 | -6 | 12 | 2 | 6 | ·
O=C(COC(=O)C1CC2CCCC(C1)C2=O)c1cccc(Br)c1 (configuration not stated) | -1 | 0 | 9 | 0 | -33 | -9 | ·
CN1CCN(C(c2ccc(Cl)cc2)c2cc(Cl)c3cccnc3c2O)CC1 (configuration not stated) | 15 | 0 | 5 | 1 | 12 | -5 | ·
CC=Cc1ccc2n(c1=O)C[C@@H]1[C@@H](CO)[C@H](C(=O)NCc3ccccn3)[C@H]2N1CC1CC1 (mixture of isomers) | · | 0 | · | · | 12 | · | ·
CCCc1cc(Nc2cccc(OCC)c2)n2ncnc2n1 | -13 | · | -17 | 0 | -15 | 17 | ·
Cc1ccc(N2C(=O)[C@@H]3[C@H](C2=O)C2c4ccccc4C=CN2[C@@H]3C(=O)c2ccco2)cc1 (some centres not stated) | -4 | · | -7 | 5 | 21 | 7 | ·
CCN(CC)CCNc1ncnc2c1sc1nc(N3CCCC3)c3c(c12)CC(C)(C)OC3 | -9 | 0 | 5 | 80* | 14 | -5 | -15%
Cc1ccc(S(=O)(=O)Nc2ccc3c(c2)C(=O)N([C@@H](C)CO)C[C@H](C)[C@H](CN(C)S(=O)(=O)c2cn(C)cn2)OCCCC[C@H](C)O3)cc1 | · | 0 | · | · | -8 | · | ·
Cc1oc2c(c1C(=O)c1ccccc1)C(=O)C(=O)c1ccccc1-2 | 1 | · | -29 | 50* | 10 | 29 | -18%
CC1CCCCC1NC(=O)COC(=O)c1ccc2c(=O)n3c(nc2c1)CCC3 (configuration not stated) | 11 | 0 | -8 | 117* | -6 | 8 | -1%
